The source of these data is ChEMBL document CHEMBL1144610, “High-affinity carbamate analogues of morphinan at opioid receptors” (Bioorg Med Chem Lett, 2007).

Test [1] addresses T1, Mu-type opioid receptor (Homo sapiens, UniProt P35372). Kind of test: Agonist activity at human mu opioid receptor expressed in CHO cells assessed as maximal stimulation of [35S]GTP-gamma-S binding. In kind it is functional, cell-based.
The target of test [2] is Opioid receptors; mu & kappa (Homo sapiens) (UniProt P41145+P35372). Kind of test: Selectivity for kappa opioid receptor over mu opioid receptor expressed in CHO cells. In kind it is cell-based.
Opioid receptors; mu & kappa (Homo sapiens), sequence (P35372 whole entry, looked up): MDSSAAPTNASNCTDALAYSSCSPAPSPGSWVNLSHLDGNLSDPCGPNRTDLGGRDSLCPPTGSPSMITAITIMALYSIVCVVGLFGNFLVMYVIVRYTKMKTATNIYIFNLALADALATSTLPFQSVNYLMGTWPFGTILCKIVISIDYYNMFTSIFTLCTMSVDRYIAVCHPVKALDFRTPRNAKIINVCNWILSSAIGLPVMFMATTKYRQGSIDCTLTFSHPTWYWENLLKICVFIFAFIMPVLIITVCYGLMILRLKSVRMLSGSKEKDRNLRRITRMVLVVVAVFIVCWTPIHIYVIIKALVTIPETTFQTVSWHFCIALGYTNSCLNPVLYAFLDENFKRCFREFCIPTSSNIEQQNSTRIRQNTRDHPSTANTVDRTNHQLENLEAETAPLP
Opioid receptors; mu & kappa (Homo sapiens), sequence (P41145 whole entry, looked up): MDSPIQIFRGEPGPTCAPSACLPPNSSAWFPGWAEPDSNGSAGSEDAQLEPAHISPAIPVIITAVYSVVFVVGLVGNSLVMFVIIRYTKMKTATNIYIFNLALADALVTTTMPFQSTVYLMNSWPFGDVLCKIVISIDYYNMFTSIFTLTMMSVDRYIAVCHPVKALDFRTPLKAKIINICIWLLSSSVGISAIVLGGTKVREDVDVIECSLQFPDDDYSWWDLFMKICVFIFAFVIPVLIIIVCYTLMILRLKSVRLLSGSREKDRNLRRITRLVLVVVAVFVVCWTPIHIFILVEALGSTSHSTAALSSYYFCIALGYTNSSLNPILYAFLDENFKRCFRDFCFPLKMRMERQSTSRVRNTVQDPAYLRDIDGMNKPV
Test [3] addresses Opioid receptors; delta & kappa (Homo sapiens) (UniProt P41145+P41143). The test can be described thus: Selectivity for kappa opioid receptor over delta opioid receptor. In kind it is protein assay.
In test [4] the target is T2, Kappa-type opioid receptor (Homo sapiens, UniProt P41145). Kind of test: Displacement of [3H]U-69593 from human kappa opioid receptors expressed in CHO cell membrane. For orientation: Loss of bound radioactivity is the signal in a displacement assay; it reports binding, not function.
T2 sequence (P41145 whole entry): as the sequence (P41145 whole entry, looked up) above
Test [5] deals with T2, Kappa-type opioid receptor. The test can be described thus: Agonist activity at human opioid kappa receptor expressed in CHO cells assessed as maximal stimulation of [35S]GTP-gamma-S binding relative to control. In kind it is functional, cell-based. The procedure, abridged: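 CHO cell membranes stably expressing only the human κ opioid receptor were incubated with varying concentrations of each compound. Stimulation of [35S]GTPγS binding was measured, and maximal stimulation was taken as Emax.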
(In general: GTPγS resists hydrolysis and so accumulates on activated G proteins.)

The target of test [6] is T1, Mu-type opioid receptor. Kind of test: Displacement of [3H]DAMGO from human mu opioid receptors expressed in CHO cell membrane.
The target in test [7] is Delta-type opioid receptor (Homo sapiens, UniProt P41143). The test can be described thus: Displacement of [3H]naltrindole from human delta opioid receptors expressed in CHO cell membrane.
Delta-type opioid receptor, sequence (P41143 whole entry): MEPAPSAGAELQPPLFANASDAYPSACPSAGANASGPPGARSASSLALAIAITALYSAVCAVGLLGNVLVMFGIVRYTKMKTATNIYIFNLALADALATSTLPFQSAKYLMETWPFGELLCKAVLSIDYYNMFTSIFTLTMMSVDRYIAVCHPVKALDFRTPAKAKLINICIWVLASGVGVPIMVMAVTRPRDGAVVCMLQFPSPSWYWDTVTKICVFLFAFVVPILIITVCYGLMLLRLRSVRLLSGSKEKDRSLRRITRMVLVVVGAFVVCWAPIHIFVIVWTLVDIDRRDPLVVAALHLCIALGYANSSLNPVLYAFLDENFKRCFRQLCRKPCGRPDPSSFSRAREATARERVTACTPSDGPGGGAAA
The target in test [8] is T2, Kappa-type opioid receptor. The test can be described thus: Agonist activity at huma kappa opioid receptor expressed in CHO cells assessed as […] of [35S]GTP-gamma-S binding. In kind it is functional, cell-based.
For test [9], the target named is T1, Mu-type opioid receptor. The test can be described thus: Antagonist activity at human mu opioid receptor expressed in CHO cells assessed as DAMGO-stimulated [35S]GTP-gamma-S binding. In kind it is functional, cell-based.
Test [10] can be described thus: Displacement of [3H]naltrindole from human delta opioid receptors expressed in CHO cell membrane.

Active and inactive are the calls of the source. The rule behind the calls is not given here.

T1 sequence (P35372 whole entry): as the sequence (P35372 whole entry, looked up) above
Opioid receptors; delta & kappa (Homo sapiens), sequence (P41143 whole entry, looked up): as the sequence (P41143 whole entry) above
Opioid receptors; delta & kappa (Homo sapiens), sequence (P41145 whole entry, looked up): as the sequence (P41145 whole entry, looked up) above

As a reminder, the EC50 is the concentration at which the effect is half-maximal. As a reminder, the Emax is the size of the effect at its maximum, as opposed to the concentration needed. As a reminder, the Ki is a dissociation constant, usually derived from enzyme kinetics or from competition with a known ligand. The low end stands for tighter binding, the high end for weaker binding. With `CNC(=O)Oc1ccc2c(c1)C13CCCCC1C(C2)N(CC1CCC1)CC3` (single isomer, unassigned; (-)), the values for the EC50 (at Mu-type opioid receptor [1]; in [8]) were 11 nM and 9.6 nM, respectively. The Emax at Mu-type opioid receptor [1] stood at 60%; in [5], 88%. The Ratio Ki in test [2] turned out to be 1.5; in test [3] it was 37. Further, the inhibition constant (Ki) amounted to 0.81 nM in [4], 1.2 nM at Mu-type opioid receptor [6] and 30 nM in test [7].
As a reminder, the IC50 is the concentration that inhibits the measured activity by half. Take `CCNC(=O)Oc1ccc2c(c1)C13CCCCC1C(C2)N(CC1CC1)CC3` (single isomer, unassigned; (-)): the EC50 was determined as 2.4 nM on Mu-type opioid receptor [1] and 1.2 nM in test [8]. Moreover, the maximal effect (Emax) came to 40% at Mu-type opioid receptor [1] and 140% in test [5]. The values for the Ratio Ki in test [2] and in test [3] were 2 and 20, respectively. Besides, the results for the inhibition constant Ki (in test [4]; at Mu-type opioid receptor [6]; in test [7]) were 0.14 nM, 0.29 nM and 2.8 nM, respectively. The IC50 on Mu-type opioid receptor [9] came to 10 nM. The Imax at Mu-type opioid receptor [9] was 68%.
In the case of `CNC(=O)Oc1ccc2c(c1)C13CCCCC1C(C2)N(CC1CC1)CC3` (single isomer, unassigned; (-)), the EC50 was determined as 14 nM on Mu-type opioid receptor [1] and 16 nM in test [8]. Also, the Emax at Mu-type opioid receptor [1] came to 44%; in test [5] it was 78%. Also, the Ratio Ki stood at 1.6 in test [2] and 12 in test [3]. The values for the Ki (in [4]; on Mu-type opioid receptor [6]; in [7]) were 3.4 nM, 5.3 nM and 42 nM, respectively.
As to `O=C(Nc1ccccc1)Oc1ccc2c(c1)C13CCCCC1C(C2)N(CC1CC1)CC3` (stereo not given), the EC50 on Mu-type opioid receptor [1] turned out to be 0.44 nM; in test [8] it was 0.38 nM. Besides, the Emax is 39% at Mu-type opioid receptor [1] and 120% in test [5]. Besides, the Ratio Ki in test [2] was determined as 2.4; in test [3] it was 35. The Ki in [4] stood at 0.046 nM; at Mu-type opioid receptor [6], 0.11 nM; in test [7], 1.6 nM. In addition, the IC50 on Mu-type opioid receptor [9] is 6.4 nM. Also, at Mu-type opioid receptor [9], the Imax stood at 70%.
As to `O=C(Nc1ccccc1)Oc1ccc2c(c1)C13CCCCC1C(C2)N(CC1CCC1)CC3` (single isomer, unassigned; (-)), the EC50 is 1.3 nM at Mu-type opioid receptor [1] and 2.2 nM in test [8]. For the same compound, the Emax on Mu-type opioid receptor [1] turned out to be 80%; in test [5], 74%. Moreover, the Ratio Ki in test [2] was 2; in test [3], 76. The Ki came out at 0.051 nM in [4], 0.12 nM on Mu-type opioid receptor [6] and 3.9 nM in test [7]. In addition, the concentration for half-maximal inhibition (IC50) on Mu-type opioid receptor [9] turned out to be 22 nM. In addition, the Imax at Mu-type opioid receptor [9] is 37%.
As for `Oc1ccc2c(c1)[C@@]13CCCC[C@H]1[C@@H](C2)N(CC1CC1)CC3` [CYCLORPHAN], the Ki in test [10] came to 1.9 nM.
On to `CNC(=O)Oc1ccc2c(c1)C13CCCCC1C(C2)N(C)CC3` (stereo not given), for which the EC50 on Mu-type opioid receptor [1] is 50 nM; in test [8], 29 nM. Besides, the Emax was 71% at Mu-type opioid receptor [1] and 96% in test [5]. For the same compound, the values for the Ratio Ki in [2] and in [3] were 0.4 and 16, respectively. The Ki in test [4] was determined as 3.3 nM; on Mu-type opioid receptor [6] it was 1.4 nM; in test [7], 53 nM.
As to `CCNC(=O)Oc1ccc2c(c1)C13CCCCC1C(C2)N(CC1CCC1)CC3` (stereo not given), the EC50 on Mu-type opioid receptor [1] was found to be 39 nM; in [8], 23 nM. Further, the figures for the Emax (on Mu-type opioid receptor [1]; in [5]) were 32% and 61%, respectively. Further, the results for the Ratio Ki in test [2] and in [3] were 0.9 and 6, respectively. Further, the results for the Ki (in test [4]; on Mu-type opioid receptor [6]; in [7]) were 4.3 nM, 3.7 nM and 27 nM, respectively. Also, the result on Mu-type opioid receptor [9] was inactive. Further, the Imax at Mu-type opioid receptor [9] amounted to 33%.
In turn, `Oc1ccc2c(c1)[C@@]13CCCC[C@H]1[C@@H](C2)N(CC1CCC1)CC3` [BUTORPHAN] yielded a Ki in [10] of 5.9 nM.
In the case of `O=C(NCc1ccccc1)Oc1ccc2c(c1)C13CCCCC1C(C2)N(CC1CC1)CC3` (single isomer, unassigned; (-)), the concentration for a half-maximal effect (EC50) on Mu-type opioid receptor [1] was determined as 2.2 nM; in [8], 1.1 nM. The figures for the maximal effect (Emax) (at Mu-type opioid receptor [1]; in [5]) were 39% and 130%, respectively. Moreover, the Ratio Ki in [2] stood at 2; in [3], 20. In addition, the Ki was 0.14 nM in test [4], 0.3 nM at Mu-type opioid receptor [6] and 2.7 nM in [7]. The IC50 at Mu-type opioid receptor [9] amounted to 16 nM. Further, the Imax at Mu-type opioid receptor [9] is 71%.
As to `CCNC(=O)Oc1ccc2c(c1)C13CCCCC1C(C2)N(C)CC3` (stereo not given), the Ratio Ki stood at 0.1 in [2] and 2 in test [3]. The Ki in test [4] was determined as 36 nM; at Mu-type opioid receptor [6], 4.8 nM; in test [7], 78 nM.
As to `O=C(NCc1ccccc1)Oc1ccc2c(c1)C13CCCCC1C(C2)N(CC1CCC1)CC3` (single isomer, unassigned; (-)), the concentration giving a half-maximal response (EC50) came to 7.1 nM on Mu-type opioid receptor [1] and 4.7 nM in test [8]. The maximal effect (Emax) was determined as 54% on Mu-type opioid receptor [1] and 110% in test [5]. The figures for the Ratio Ki in [2] and in [3] were 0.4 and 50, respectively. For the same compound, the Ki in test [4] is 0.3 nM; on Mu-type opioid receptor [6], 0.7 nM; in test [7], 15 nM. Also, the IC50 at Mu-type opioid receptor [9] is 260 nM. Also, the Imax at Mu-type opioid receptor [9] came out at 50%.
